Laboratory results taken from PMC8542630 (Cell chemical biology, 2021).

Key:
Hs-dynein 1 [1] = biological target: T1, Hs-dynein 1 (Homo sapiens, UniProt Q14204); experiment: Radioactive ATPase assay, microtubule-stimulated ATPase activity of Hs-dynein 1; format: biochemical
In short: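 Radioactive ATPase assay with Hs-dynein 1 (His6, aa 1320–4646; 30 nM) in the presence of microtubules. Reaction time was 45 min, and rates with test compound were normalised to DMSO control.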

Xl-katanin = Xl-katanin (Xenopus laevis, UniProt Q9PUL2); experiment: NADH-coupled steady-state ATPase assay, Xl-katanin; format: biochemical, X. laevis
Chain of Xl-katanin (Q9PUL2 whole entry): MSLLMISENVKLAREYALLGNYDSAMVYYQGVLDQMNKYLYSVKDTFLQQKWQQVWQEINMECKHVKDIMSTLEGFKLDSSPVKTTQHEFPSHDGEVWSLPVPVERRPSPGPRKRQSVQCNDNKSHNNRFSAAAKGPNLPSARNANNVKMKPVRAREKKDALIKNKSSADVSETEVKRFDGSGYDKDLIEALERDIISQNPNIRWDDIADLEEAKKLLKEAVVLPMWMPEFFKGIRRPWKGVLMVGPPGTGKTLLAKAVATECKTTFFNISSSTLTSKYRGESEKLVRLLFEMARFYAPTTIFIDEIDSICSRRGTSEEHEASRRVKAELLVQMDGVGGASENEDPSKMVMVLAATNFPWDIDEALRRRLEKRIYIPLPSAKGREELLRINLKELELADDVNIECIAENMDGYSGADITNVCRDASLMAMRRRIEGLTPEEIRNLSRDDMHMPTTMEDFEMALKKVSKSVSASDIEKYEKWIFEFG
In short: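 Recombinant Xl-katanin (50 nM; E. coli, MBP-trap, MonoQ and gel filtration) in 25 mM K-HEPES pH 7.5, 70 mM KCl, 20 mM (NH4)2SO4, 5 mM MgCl2, 2.5 mM DTT, 0.01% Triton X-100 plus NADH-coupled regeneration mix. After 10 min RT preincubation with test compound, MgATP started the reaction. The fluorescence decrease rate (340/440 nm) was converted to ATPase rate using an ADP standard curve.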

GFP-Sc-Dyn [2] = biological target: T2, GFP-Sc-Dyn (Saccharomyces cerevisiae, UniProt P36022); experiment: NADH-coupled steady-state ATPase assay, GFP-Sc-Dyn basal ATPase; format: biochemical, S. cerevisiae
Hs-dynein 1 [3] = biological target: T1, Hs-dynein 1; experiment: Radioactive ATPase assay, basal ATPase activity of Hs-dynein 1; format: biochemical
In short: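 Hs-dynein 1 motor construct (N-terminal His6, aa 1320–4646) at 30 nM, without microtubules. Radioactive ATPase reaction ran for 45 min with test compound. Percent inhibition was obtained by normalising the ATPase rate with compound to DMSO control.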

Sc-Dyn-lyso = Sc-Dyn-lyso (Saccharomyces cerevisiae, UniProt P36022); experiment: NADH-coupled steady-state ATPase assay, Sc-Dyn-lyso; format: biochemical, S. cerevisiae
In short: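 Ten-dose DMSO serial dilution of test compound (stock top 4 mM) was preincubated 10 min at RT. MgATP (10 mM stock) started the reaction, and NADH fluorescence slopes were converted via an ADP standard curve.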

GFP-Sc-Dyn [4] = biological target: T2, GFP-Sc-Dyn; experiment: Microtubule gliding assay; format: biochemical, S. cerevisiae; conditions: 25 μM compound
[5] = biological target: Sc-Dyn-lysoMut (AAA1 E/Q) (Saccharomyces cerevisiae, UniProt P36022, E1849Q); experiment: Microscale thermophoresis; format: binding, S. cerevisiae
Sc-DynGST = Sc-DynGST (Saccharomyces cerevisiae, UniProt P36022); experiment: Single-molecule motility assay; format: biochemical, S. cerevisiae
Mm-VCP/p97 = Mm-VCP/p97 (Mus musculus, UniProt Q01853); experiment: NADH-coupled steady-state ATPase assay, Mm-VCP/p97; format: biochemical, M. musculus
Chain of Mm-VCP/p97 (Q01853 whole entry): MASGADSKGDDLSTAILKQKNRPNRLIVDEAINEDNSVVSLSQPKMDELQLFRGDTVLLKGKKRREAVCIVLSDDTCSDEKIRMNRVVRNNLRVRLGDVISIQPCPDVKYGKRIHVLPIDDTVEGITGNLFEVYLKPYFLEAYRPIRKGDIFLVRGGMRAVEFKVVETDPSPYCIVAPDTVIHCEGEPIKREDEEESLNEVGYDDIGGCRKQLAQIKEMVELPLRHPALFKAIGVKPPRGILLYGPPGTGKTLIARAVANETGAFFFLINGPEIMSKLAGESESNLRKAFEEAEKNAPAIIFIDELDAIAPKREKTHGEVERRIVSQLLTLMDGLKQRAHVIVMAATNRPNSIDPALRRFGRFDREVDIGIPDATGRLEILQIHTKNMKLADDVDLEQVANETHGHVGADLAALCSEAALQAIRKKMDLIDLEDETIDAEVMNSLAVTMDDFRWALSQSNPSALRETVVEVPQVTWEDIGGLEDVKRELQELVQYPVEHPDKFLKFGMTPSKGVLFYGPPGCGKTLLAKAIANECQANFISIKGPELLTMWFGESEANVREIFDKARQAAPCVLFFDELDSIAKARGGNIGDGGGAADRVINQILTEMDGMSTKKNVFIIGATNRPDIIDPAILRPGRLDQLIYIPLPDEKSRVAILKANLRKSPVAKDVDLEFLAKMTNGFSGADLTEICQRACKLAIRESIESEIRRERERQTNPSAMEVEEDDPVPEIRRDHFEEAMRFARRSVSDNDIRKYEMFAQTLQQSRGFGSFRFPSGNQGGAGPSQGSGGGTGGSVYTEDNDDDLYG

[6] = biological target: GFP-Sc-Dyn AAA4 E/Q (E2819Q); experiment: NADH-coupled steady-state ATPase assay, GFP-Sc-Dyn AAA4 E/Q mutant; format: biochemical, S. cerevisiae; conditions: 1 mM MgATP, n=3
[7] = biological target: GFP-Sc-Dyn AAA4 E/Q (E2819Q) (Saccharomyces cerevisiae, UniProt P36022, E2819Q); experiment: as above; format: biochemical, S. cerevisiae
Hs-FIGL1 = biological target: T3, Hs-FIGL1 (Homo sapiens, UniProt Q6PIW4); experiment: NADH-coupled steady-state ATPase assay, Hs-FIGL1; format: biochemical, H. sapiens
T3 sequence (Q6PIW4 288-674): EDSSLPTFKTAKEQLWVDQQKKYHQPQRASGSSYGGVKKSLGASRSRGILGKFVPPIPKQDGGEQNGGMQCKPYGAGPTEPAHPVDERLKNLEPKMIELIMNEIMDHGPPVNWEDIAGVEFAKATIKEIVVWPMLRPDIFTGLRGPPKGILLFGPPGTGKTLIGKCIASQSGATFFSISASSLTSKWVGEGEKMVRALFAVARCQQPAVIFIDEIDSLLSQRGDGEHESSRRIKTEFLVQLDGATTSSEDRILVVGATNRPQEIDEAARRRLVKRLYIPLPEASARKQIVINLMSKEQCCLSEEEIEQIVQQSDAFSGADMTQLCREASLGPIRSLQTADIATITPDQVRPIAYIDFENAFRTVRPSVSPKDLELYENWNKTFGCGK
In short: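 Recombinant Hs-FIGL1 (50 nM; E. coli-expressed) in 25 mM Na-MES pH 6.5, 70 mM KOAc, 20 mM (NH4)2SO4, 5 mM Mg(OAc)2, 1 mM TCEP, 0.01% Triton X-100, with NADH/PEP/pyruvate kinase/lactate dehydrogenase coupling system. Protein preincubated 10 min at RT with test compound, then MgATP added. NADH fluorescence (ex 340, em 440 nm) slope converted to ATPase rate with an ADP standard curve.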

GFP-Sc-Dyn [8] = biological target: T2, GFP-Sc-Dyn; experiment: Microscale thermophoresis; format: binding, S. cerevisiae; conditions: for FNorm, GFP-Sc-Dyn (MST) / ΔFNorm, GFP-Sc-Dyn (MST): mean ± SD; for FNorm, GFP-Sc-Dyn (MST): n=3; for ΔFNorm, GFP-Sc-Dyn (MST): absence of AMPPNP, n=5
[9] = biological target: GFP-Sc-Dyn AAA3 E/Q (E2488Q) (Saccharomyces cerevisiae, UniProt P36022, E2488Q); experiment: Microscale thermophoresis; format: binding, S. cerevisiae
[10] = biological target: GFP-Sc-Dyn AAA1 E/Q (E1849Q) (Saccharomyces cerevisiae, UniProt P36022, E1849Q); experiment: Microscale thermophoresis; format: binding, S. cerevisiae
[11] = 1% DMSO, 1 mM Mg-ATP, mean ± SD
[12] = single-molecule, 0-50 μM compound

T1 sequence (Q14204 1320-4646): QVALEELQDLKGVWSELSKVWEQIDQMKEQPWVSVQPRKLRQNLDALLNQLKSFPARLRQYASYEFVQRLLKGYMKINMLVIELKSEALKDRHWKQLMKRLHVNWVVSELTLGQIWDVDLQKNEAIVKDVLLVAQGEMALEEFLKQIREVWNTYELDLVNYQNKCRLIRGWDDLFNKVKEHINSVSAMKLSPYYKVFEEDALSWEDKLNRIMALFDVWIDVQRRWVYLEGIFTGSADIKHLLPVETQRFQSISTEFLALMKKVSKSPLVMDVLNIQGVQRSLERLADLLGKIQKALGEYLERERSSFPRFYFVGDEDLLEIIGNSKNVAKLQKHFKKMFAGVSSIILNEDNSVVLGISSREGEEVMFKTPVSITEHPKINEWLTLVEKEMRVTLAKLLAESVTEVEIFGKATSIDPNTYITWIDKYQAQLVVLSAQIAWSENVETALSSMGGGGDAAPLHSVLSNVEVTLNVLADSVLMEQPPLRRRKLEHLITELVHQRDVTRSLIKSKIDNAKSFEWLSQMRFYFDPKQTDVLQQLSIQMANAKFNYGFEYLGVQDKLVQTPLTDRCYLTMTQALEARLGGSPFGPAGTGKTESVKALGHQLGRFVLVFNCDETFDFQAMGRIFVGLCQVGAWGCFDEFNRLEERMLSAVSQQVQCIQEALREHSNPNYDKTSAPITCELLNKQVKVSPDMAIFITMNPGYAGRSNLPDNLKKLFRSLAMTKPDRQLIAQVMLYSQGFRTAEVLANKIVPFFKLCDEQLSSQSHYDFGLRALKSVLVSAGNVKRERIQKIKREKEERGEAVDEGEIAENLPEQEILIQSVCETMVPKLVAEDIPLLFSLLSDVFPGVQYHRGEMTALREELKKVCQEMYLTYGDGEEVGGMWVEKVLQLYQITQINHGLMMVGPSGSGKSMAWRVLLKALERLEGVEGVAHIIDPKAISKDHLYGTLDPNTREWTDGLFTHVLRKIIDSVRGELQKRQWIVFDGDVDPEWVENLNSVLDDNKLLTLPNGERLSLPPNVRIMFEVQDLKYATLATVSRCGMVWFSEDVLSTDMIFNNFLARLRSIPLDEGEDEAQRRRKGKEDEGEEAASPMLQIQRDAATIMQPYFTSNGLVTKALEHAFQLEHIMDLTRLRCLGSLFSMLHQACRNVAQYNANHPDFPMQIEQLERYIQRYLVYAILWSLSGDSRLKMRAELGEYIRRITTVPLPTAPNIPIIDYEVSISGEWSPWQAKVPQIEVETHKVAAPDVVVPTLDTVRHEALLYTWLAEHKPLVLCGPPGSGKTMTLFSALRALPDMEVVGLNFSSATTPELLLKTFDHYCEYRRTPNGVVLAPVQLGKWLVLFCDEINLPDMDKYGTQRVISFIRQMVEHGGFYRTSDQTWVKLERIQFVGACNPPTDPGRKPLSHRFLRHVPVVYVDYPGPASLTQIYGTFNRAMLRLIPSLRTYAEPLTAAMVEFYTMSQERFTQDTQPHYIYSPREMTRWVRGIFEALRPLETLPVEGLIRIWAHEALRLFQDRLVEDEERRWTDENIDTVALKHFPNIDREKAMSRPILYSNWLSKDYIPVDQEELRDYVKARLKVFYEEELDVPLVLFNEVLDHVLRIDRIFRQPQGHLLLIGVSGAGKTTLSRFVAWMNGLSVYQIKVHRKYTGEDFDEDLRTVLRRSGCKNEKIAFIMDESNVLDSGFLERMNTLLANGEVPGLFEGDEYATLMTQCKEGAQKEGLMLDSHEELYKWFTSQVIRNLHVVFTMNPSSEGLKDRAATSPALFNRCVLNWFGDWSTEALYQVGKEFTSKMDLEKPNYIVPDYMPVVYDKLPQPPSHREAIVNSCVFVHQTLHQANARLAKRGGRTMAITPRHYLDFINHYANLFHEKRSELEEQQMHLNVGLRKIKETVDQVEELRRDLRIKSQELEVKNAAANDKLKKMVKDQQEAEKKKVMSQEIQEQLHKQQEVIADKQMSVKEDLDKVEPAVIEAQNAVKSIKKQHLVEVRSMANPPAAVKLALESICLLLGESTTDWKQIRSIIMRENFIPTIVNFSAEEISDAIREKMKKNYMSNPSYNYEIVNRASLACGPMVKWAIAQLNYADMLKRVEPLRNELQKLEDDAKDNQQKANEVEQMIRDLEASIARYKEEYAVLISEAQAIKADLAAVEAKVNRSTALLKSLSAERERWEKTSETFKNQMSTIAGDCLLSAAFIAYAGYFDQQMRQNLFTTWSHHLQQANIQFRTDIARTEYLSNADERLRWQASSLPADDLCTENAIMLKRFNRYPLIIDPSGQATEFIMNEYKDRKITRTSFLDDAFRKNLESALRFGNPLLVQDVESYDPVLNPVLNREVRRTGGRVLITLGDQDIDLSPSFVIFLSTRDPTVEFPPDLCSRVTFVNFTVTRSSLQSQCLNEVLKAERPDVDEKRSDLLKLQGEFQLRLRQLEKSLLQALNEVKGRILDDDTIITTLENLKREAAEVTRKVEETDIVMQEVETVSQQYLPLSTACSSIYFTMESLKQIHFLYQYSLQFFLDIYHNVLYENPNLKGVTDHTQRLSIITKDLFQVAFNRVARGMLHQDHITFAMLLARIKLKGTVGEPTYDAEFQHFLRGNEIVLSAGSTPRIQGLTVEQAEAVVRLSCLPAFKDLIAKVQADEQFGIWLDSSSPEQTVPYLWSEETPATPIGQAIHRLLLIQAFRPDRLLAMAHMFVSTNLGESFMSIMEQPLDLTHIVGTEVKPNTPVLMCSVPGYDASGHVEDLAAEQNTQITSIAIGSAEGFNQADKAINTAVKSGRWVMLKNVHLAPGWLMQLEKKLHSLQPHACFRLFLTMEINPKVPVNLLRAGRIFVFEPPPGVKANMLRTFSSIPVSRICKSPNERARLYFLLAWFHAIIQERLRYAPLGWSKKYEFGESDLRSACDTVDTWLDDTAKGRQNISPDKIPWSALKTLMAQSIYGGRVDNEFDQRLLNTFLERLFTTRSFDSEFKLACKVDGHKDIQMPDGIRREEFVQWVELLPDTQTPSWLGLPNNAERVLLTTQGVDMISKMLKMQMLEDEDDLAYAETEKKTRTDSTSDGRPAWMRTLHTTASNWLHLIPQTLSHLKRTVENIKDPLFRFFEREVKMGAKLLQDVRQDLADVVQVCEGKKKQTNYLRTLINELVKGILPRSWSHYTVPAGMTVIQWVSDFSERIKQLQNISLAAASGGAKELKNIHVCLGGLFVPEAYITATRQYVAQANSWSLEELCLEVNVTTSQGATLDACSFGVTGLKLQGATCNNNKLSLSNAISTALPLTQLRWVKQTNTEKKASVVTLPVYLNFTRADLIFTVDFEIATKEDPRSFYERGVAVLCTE

N#Cc1c(C2(c3ccc(Cl)cc3)CC2)nn2c(=O)c(Oc3cccc(Br)c3)c[nH]c12 [compound 20, 6-(3-bromophenoxy)-2-[1-(4-chlorophenyl)cyclopropyl]-7-oxo-4H-pyrazolo[1,5-a]pyrimidine-3-carbonitrile]
IC50 (Hs-dynein 1 [1]): ~10 µM
Reduction of ATPase activity, Xl-katanin (Xl-katanin; 20 μM, 1 mM MgATP): < 25%
Percent steady-state ATPase activity, Xl-katanin (Xl-katanin; compound 20 μM, mean ± SD, n=3): 76 ± 9.0%
IC50 (GFP-Sc-Dyn [2]): 14 ± 1 µM
IC50 (Hs-dynein 1 [3]): 12 ± 9.3 µM
Inhibition of Hs-dynein 1 basal ATPase activity (in words) (Hs-dynein 1 [3]; compounds tested at 20 μM, 1 mM MgATP, no microtubules, n=2): most active
IC50 (Sc-Dyn-lyso): 15 ± 3.1 µM
Time until most microtubules become immotile (GFP-Sc-Dyn [4]): ≤ 30 min
Microtubule gliding velocity, 30 minutes after treatment (GFP-Sc-Dyn [4]; [11]): 3 ± 5
Microtubule gliding velocity, immediately after treatment (GFP-Sc-Dyn [4]; [11]): 35 ± 19
EC50 [5]: 34 ± 11 µM
EC50 (Sc-DynGST): 12.7 ± 2.5 µM
Pausing during processive runs (in words) (Sc-DynGST; single-molecule): no significant pausing
Effect on dynein processivity (run length) (in words) (Sc-DynGST; [12]): little to no effect
Effect on dynein velocity (in words) (Sc-DynGST; [12]): little to no effect
Reduction of ATPase activity, Mm-VCP (Mm-VCP/p97; 20 μM, 1 mM MgATP): < 25%
Percent steady-state ATPase activity, Mm-p97 (Mm-VCP/p97; compound 20 μM, mean ± SD, n=3): 99 ± 7.9%
IC50 fold lower than that of GFP-Sc-Dyn, AAA4 E/Q mutant [6]: ~ 5 fold
IC50 [7]: 2.9 ± 0.3 µM
Percent steady-state ATPase activity, Hs-FIGL (Hs-FIGL1; compound 20 μM, mean ± SD, n=3): 15 ± 11%
inhibition at 20 µM (Hs-FIGL1; read-out: Inhibition of ATPase activity, Hs-FIGL1): ~85%
FNorm, GFP-Sc-Dyn (MST) (GFP-Sc-Dyn [8]; 12.5 μM compound, AMPPNP 100 μM): 0.8 ± 2
FNorm, GFP-Sc-Dyn (MST) (GFP-Sc-Dyn [8]; 12.5 μM compound, AMPPNP 1 mM): 1.9 ± 1.2
ΔFNorm, GFP-Sc-Dyn (MST) (GFP-Sc-Dyn [8]; 12.5 μM compound): 3.0 ± 5.0
FNorm, GFP-Sc-Dyn (MST) (GFP-Sc-Dyn [8]; 25 μM compound, AMPPNP 100 μM): 2.4 ± 2.3
FNorm, GFP-Sc-Dyn (MST) (GFP-Sc-Dyn [8]; 25 μM compound, AMPPNP 1 mM): 0.1 ± 1
ΔFNorm, GFP-Sc-Dyn (MST) (GFP-Sc-Dyn [8]; 25 μM compound): 6.7 ± 5.2
ΔFNorm lower than that of the WT control (GFP-Sc-Dyn [8]; 50 μM compound 20, AMPPNP 1 mM): ~ 93%
FNorm, GFP-Sc-Dyn (MST) (GFP-Sc-Dyn [8]; 50 μM compound, AMPPNP 100 μM): 9.3 ± 2.3
FNorm, GFP-Sc-Dyn (MST) (GFP-Sc-Dyn [8]; 50 μM compound, AMPPNP 1 mM): 1.2 ± 2
ΔFNorm, GFP-Sc-Dyn (MST) (GFP-Sc-Dyn [8]; 50 μM compound): 16 ± 2.8
EC50 (GFP-Sc-Dyn [8]; EC50, binding to GFP-Sc-Dyn (MST), mean ± 95% CI, n=9, Figures 5D-E): 70 ± 31 µM
EC50 (GFP-Sc-Dyn [8]; EC50, binding to WT GFP-Sc-Dyn (MST), mean ± 95% CI, n=4, Figure 5N, compared with V2391S/M2732S mutant): 36 ± 7.8 µM
Hill slope, binding to GFP-Sc-Dyn (MST) (GFP-Sc-Dyn [8]; mean ± 95% CI, n=9): 1.7 ± 0.6
EC50 [9]: 87 ± 104 µM
Hill slope, binding to AAA3 E/Q mutant (MST) ([9]; mean ± 95% CI, n=4): 0.8 ± 0.3
EC50 [10]: 73 ± 114 µM
Hill slope, binding to AAA1 E/Q mutant (MST) ([10]; mean ± 95% CI, n=4): 1.3 ± 0.9
